How the values were obtained:
Rattus norvegicus [1] = assay: Antineuropathic pain activity in rat spinal nerve ligation model assessed as effect on cold allodynia by measuring frequency of paw withdrawal at 100 mg/kg, po measured at 3 hrs relative to gabapentin; type: functional
Summary of the method: (§1)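 Spinal nerve ligation rats tested 2 weeks after nerve surgery, 100 mg/kg oral, n = 4 per group. Behaviour re-tested at 1, 3 and 5 h after dosing. Mechanical allodynia: von Frey filament applied five times, every 3–4 s, to the hind paw on a wire mesh floor. Cold allodynia: acetone applied to the plantar hind paw on a metal mesh floor.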

Rattus norvegicus [2] = assay: Antineuropathic pain activity in rat spinal nerve ligation model assessed as effect on mechanical allodynia by measuring frequency of paw withdrawal at 100 mg/kg, po measured at 5 hrs relative to gabapentin; type: functional; summary of the method: as §1
Rattus norvegicus [3] = assay: Antineuropathic pain activity in rat spinal nerve ligation model assessed as effect on mechanical allodynia by measuring frequency of paw withdrawal at 100 mg/kg, po measured at 1 hr relative to control; type: functional; summary of the method: as §1
Rattus norvegicus [4] = assay: Antineuropathic pain activity in rat spinal nerve ligation model assessed as effect on mechanical allodynia by measuring frequency of paw withdrawal at 100 mg/kg, po measured at 5 hrs relative to control; type: functional; summary of the method: as §1
Rattus norvegicus [5] = assay: Antineuropathic pain activity in rat spinal nerve ligation model assessed as effect on cold allodynia by measuring frequency of paw withdrawal at 100 mg/kg, po measured at 1 hr relative to control; type: functional; summary of the method: as §1
Rattus norvegicus [6] = assay: Antineuropathic pain activity in rat spinal nerve ligation model assessed as effect on cold allodynia by measuring frequency of paw withdrawal at 100 mg/kg, po measured at 1 hr relative to gabapentin; type: functional; summary of the method: as §1
Rattus norvegicus [7] = assay: Antineuropathic pain activity in rat spinal nerve ligation model assessed as effect on cold allodynia by measuring frequency of paw withdrawal at 100 mg/kg, po measured at 5 hrs relative to control; type: functional; summary of the method: as §1
[8] = Metabolic stability in human liver microsomes assessed as compound remaining at 1 uM in presence of NADPH as cofactor by LC-MS/MS method; type: ADME; conditions: read-out: Stability
Summary of the method: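 Pooled mixed-gender human liver microsomes incubated with compound at 37 °C with NADPH as cofactor. Result given as % parent compound remaining.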

[9] = target: T1, Voltage-dependent T-type calcium channel subunit alpha-1G (Homo sapiens, UniProt O43497); assay: Inhibition of Cav3.1 alpha1G (unknown origin) expressed in HEK293 cells assessed as decrease in KCl-induced depolarization mediated intracellular Ca2+ level at 10 uM by fluo3/AM based high throughput screening assay relative to control; type: cell-based
T1 sequence (O43497 whole entry): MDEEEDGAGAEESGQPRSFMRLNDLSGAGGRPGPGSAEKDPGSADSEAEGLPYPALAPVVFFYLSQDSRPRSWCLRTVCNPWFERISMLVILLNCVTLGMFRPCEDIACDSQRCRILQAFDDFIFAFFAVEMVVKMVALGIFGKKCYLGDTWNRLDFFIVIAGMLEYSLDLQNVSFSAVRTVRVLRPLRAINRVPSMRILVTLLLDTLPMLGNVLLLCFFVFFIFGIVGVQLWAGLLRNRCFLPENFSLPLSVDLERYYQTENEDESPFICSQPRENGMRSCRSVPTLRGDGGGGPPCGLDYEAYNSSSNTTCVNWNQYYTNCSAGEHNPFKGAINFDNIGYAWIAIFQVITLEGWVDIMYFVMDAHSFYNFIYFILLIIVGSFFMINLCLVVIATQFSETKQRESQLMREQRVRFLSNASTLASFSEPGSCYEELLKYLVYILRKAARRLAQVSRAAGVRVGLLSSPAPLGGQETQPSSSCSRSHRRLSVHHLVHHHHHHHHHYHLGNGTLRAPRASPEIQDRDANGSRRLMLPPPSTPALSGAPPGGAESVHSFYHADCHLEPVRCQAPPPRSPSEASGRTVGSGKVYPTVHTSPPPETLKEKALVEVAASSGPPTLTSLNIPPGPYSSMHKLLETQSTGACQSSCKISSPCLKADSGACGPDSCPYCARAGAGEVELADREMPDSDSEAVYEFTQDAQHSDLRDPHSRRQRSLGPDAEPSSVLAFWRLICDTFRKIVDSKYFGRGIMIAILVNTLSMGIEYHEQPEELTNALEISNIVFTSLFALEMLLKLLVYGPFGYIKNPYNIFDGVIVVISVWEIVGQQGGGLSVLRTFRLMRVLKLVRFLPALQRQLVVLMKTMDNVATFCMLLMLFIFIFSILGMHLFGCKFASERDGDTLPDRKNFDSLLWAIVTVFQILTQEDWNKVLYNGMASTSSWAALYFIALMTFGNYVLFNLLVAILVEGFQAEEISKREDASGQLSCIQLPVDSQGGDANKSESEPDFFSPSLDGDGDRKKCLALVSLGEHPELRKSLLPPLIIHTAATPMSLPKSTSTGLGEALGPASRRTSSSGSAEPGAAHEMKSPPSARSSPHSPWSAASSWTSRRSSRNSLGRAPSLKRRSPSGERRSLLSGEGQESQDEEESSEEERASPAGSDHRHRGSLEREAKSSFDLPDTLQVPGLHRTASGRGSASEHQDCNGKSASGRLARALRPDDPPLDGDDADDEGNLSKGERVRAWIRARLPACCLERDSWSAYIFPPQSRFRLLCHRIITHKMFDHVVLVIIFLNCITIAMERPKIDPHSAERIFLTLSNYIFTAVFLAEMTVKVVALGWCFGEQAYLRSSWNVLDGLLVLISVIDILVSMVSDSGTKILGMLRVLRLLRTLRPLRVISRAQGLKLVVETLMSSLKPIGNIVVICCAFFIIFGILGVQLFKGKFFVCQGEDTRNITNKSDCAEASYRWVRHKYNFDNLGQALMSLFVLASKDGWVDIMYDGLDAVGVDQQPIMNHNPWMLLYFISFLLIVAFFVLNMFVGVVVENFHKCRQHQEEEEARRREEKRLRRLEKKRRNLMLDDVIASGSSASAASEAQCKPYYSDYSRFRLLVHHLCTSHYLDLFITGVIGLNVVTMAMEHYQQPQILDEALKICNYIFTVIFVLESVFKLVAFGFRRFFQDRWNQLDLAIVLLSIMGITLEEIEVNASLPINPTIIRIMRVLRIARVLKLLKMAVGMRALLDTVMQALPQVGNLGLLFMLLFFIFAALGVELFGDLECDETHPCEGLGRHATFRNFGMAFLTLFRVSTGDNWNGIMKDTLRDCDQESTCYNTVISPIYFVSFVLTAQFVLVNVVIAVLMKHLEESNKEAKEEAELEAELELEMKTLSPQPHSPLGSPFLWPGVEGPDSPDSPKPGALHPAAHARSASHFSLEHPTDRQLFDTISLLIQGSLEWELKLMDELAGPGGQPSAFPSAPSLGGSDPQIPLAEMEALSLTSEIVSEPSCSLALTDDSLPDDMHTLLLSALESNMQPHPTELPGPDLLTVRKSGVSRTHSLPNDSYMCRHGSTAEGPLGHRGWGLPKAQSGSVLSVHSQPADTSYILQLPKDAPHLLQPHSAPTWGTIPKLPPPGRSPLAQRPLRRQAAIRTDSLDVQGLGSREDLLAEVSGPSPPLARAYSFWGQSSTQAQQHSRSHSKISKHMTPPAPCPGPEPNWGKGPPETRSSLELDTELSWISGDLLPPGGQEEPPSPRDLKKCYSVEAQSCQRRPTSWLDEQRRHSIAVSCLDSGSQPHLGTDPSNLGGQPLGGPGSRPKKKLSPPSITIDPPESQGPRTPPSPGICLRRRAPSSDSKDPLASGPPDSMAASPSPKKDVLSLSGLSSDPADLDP
Summary of the method: (§2)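 HEK293 cells stably expressing Cav3.1 or Cav3.2 plated at 4 × 10⁴ cells/well and used the next day. Loaded 60 min at room temperature with […] fluo3/AM plus 0.001% Pluronic F-127 in HEPES-buffered saline (1.8 mM CaCl₂, pH 7.4). Ca²⁺ fluorescence read on FDSS6000 as % inhibition, compound at […].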

CYP2C9 = CYP2C9 (Homo sapiens, UniProt P11712); assay: Inhibition of human CYP2C9 assessed as remaining activity at 10 uM using vivid CYP450 substrate measured after 15 mins by fluorescence assay relative to sulfaphenazol; type: ADME; conditions: probe vivid CYP450 substrate, read-out: Activity
Summary of the method: (§3)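 Vivid fluorescence CYP assay: test compound at […] in water, mixed with BACULOSOMES master pre-mix and regeneration system, preincubated 15 min at 37 °C. Reaction started with Vivid substrate and NADPH. Remaining activity read by fluorescence as % of control, triplicate, mean ± SD. Isoform-specific reference inhibitors: α-naphthoflavone (1A2), sulfaphenazole (2C9), quinidine (2D6), ketoconazole (3A4).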

[10] = target: T2, Voltage-dependent T-type calcium channel subunit alpha-1H (Homo sapiens, UniProt O95180); assay: Inhibition of Cav3.2 alpha1H (unknown origin) expressed in HEK293 cells by whole-cell patch clamp method; type: cell-based
T2 sequence (O95180 whole entry): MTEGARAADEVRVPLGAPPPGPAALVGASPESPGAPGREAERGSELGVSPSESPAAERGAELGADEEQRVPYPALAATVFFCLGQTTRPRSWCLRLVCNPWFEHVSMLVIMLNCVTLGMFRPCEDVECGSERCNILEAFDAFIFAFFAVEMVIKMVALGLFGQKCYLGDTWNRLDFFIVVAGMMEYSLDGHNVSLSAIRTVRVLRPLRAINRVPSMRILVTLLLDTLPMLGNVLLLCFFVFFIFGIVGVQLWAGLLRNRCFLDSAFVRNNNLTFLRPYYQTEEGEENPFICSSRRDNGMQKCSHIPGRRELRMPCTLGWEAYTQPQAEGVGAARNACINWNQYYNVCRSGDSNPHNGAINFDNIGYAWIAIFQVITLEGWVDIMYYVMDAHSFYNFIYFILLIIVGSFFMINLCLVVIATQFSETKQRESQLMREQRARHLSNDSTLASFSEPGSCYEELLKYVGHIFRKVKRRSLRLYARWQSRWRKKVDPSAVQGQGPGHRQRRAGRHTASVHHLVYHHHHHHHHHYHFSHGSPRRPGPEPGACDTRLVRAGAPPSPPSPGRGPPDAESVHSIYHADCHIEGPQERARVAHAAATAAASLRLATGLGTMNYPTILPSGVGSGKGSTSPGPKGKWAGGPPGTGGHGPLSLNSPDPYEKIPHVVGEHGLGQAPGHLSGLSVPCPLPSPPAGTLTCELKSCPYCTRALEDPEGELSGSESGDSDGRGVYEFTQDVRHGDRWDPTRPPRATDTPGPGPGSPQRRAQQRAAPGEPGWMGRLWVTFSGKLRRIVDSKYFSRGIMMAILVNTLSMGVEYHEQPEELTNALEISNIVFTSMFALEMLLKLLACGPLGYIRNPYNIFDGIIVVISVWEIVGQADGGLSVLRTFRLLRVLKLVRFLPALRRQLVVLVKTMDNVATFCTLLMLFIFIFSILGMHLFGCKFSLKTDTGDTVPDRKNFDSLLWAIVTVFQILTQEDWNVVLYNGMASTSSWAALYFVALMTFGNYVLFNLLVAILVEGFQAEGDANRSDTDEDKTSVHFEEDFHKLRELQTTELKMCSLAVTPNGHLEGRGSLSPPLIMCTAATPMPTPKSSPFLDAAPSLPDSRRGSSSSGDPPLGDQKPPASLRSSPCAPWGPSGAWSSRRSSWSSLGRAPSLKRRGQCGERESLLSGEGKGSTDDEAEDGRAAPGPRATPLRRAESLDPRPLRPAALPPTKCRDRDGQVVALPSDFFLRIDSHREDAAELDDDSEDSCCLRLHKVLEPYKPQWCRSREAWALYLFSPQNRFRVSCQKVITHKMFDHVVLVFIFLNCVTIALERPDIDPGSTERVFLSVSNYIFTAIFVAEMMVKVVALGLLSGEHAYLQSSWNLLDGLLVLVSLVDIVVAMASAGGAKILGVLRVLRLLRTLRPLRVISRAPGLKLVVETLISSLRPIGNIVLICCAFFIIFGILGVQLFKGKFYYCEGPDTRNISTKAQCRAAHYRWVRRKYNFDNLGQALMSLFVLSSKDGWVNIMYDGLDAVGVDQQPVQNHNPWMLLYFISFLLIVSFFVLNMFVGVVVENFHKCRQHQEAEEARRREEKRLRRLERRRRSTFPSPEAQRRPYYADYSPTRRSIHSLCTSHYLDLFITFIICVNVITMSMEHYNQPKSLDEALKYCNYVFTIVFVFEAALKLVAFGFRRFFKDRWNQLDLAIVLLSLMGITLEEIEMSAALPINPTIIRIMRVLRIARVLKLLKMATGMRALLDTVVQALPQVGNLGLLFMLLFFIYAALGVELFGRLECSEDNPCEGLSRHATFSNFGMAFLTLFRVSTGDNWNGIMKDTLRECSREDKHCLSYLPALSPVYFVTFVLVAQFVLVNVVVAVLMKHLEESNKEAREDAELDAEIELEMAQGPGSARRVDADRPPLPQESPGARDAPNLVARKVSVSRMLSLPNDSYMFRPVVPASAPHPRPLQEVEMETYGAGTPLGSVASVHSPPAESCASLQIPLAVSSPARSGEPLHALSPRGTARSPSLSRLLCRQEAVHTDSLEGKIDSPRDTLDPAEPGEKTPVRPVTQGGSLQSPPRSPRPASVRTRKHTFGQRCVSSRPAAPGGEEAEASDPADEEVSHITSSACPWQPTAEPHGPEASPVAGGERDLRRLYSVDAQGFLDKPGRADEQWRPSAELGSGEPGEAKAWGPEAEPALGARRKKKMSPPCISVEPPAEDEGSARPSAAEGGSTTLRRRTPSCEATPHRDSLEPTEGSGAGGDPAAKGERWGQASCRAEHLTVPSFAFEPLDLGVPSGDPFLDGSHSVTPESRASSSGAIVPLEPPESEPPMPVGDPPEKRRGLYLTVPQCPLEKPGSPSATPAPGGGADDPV
Summary of the method: (§4)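 Whole-cell patch clamp on HEK293 cells expressing Cav3.1 or Cav3.2. T-type currents evoked every 15 s by a 50-ms step from −100 mV to −30 mV. External solution (mM): 140 NaCl, 2 CaCl₂, 10 HEPES, 10 glucose, pH 7.4.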

Rattus norvegicus [11] = assay: Antineuropathic pain activity in rat spinal nerve ligation model assessed as effect on cold allodynia by measuring frequency of paw withdrawal at 100 mg/kg, po measured at 3 hrs relative to control; type: functional; summary of the method: as §1
Rattus norvegicus [12] = assay: Antineuropathic pain activity in rat spinal nerve ligation model assessed as effect on mechanical allodynia by measuring frequency of paw withdrawal at 100 mg/kg, po measured at 1 hr relative to gabapentin; type: functional; summary of the method: as §1
[13] = target: T2, Voltage-dependent T-type calcium channel subunit alpha-1H; assay: Inhibition of Cav3.2 alpha1H (unknown origin) expressed in HEK293 cells assessed as decrease in KCl-induced depolarization mediated intracellular Ca2+ level at 10 uM by fluo3/AM based high throughput screening assay relative to control; type: cell-based; summary of the method: as §2
Homo sapiens = species on record: Homo sapiens; assay: Inhibition of N-type Ca2+ channel (unknown origin) at 10 uM by whole-cell patch clamp method relative to control
Rattus norvegicus [14] = assay: Antineuropathic pain activity in rat spinal nerve ligation model assessed as effect on cold allodynia by measuring frequency of paw withdrawal at 100 mg/kg, po measured at 5 hrs relative to gabapentin; type: functional; summary of the method: as §1
Rattus norvegicus [15] = assay: Antineuropathic pain activity in rat spinal nerve ligation model assessed as effect on mechanical allodynia by measuring frequency of paw withdrawal at 100 mg/kg, po measured at 3 hrs relative to gabapentin; type: functional; summary of the method: as §1
Rattus norvegicus [16] = assay: Antineuropathic pain activity in rat spinal nerve ligation model assessed as effect on mechanical allodynia by measuring frequency of paw withdrawal at 100 mg/kg, po measured at 3 hrs relative to control; type: functional; summary of the method: as §1
CYP3A4 = CYP3A4 (Homo sapiens, UniProt P08684); assay: Inhibition of human CYP3A4 assessed as remaining activity at 10 uM using vivid CYP450 substrate measured after 15 mins by fluorescence assay relative to ketoconazole; type: ADME; conditions: probe vivid CYP450 substrate, read-out: Activity; summary of the method: as §3
[17] = target: T1, Voltage-dependent T-type calcium channel subunit alpha-1G; assay: Inhibition of Cav3.1 alpha1G (unknown origin) expressed in HEK293 cells by whole-cell patch clamp method; type: cell-based; summary of the method: as §4
CYP2D6 = CYP2D6 (Homo sapiens, UniProt P10635); assay: Inhibition of human CYP2D6 assessed as remaining activity at 10 uM using vivid CYP450 substrate measured after 15 mins by fluorescence assay relative to quinidine; type: ADME; conditions: probe vivid CYP450 substrate, read-out: Activity; summary of the method: as §3

| SMILES | inhibition [9] [%] | inhibition [13] [%] | further results |
| --- | --- | --- | --- |
| CC(C)Cc1cc(CNS(=O)(=O)CCc2ccccc2)nn1-c1ccccc1 | 70.5 | 68.6 | MPE (Rattus norvegicus [1]): 11.27%; MPE (Rattus norvegicus [2]): -10.34%; MPE (Rattus norvegicus [3]): -3.8%; MPE (Rattus norvegicus [4]): -4.68%; MPE (Rattus norvegicus [5]): 3.08%; MPE (Rattus norvegicus [6]): 7%; MPE (Rattus norvegicus [7]): 3.08%; remaining at 1 µM [8]: 88.2%; activity at 0.25 h, 10 µM (CYP2C9): 45.2%; IC50 [10]: 14.6 µM; MPE (Rattus norvegicus [11]): 9.07%; MPE (Rattus norvegicus [12]): -34.45%; inhibition (Homo sapiens): 42.2%; MPE (Rattus norvegicus [14]): 7.05%; MPE (Rattus norvegicus [15]): -12.82%; MPE (Rattus norvegicus [16]): -7.3%; activity at 0.25 h, 10 µM (CYP3A4): 38.7%; IC50 [17]: 12.4 µM; activity at 0.25 h, 10 µM (CYP2D6): 45.2% |
| CC(C)Cc1cc(CNS(=O)(=O)c2cccc(Cl)c2)nn1-c1ccccc1 | 57.6 | 55.7 |  |
| Cc1ccc(F)c(S(=O)(=O)NCc2cc(CC(C)C)n(-c3ccccc3)n2)c1 | 54.9 | 70 |  |
| CC(C)(C)n1nc(CNS(=O)(=O)c2ccccc2)cc1-c1cccc(F)c1 | 51.5 | 53.5 |  |
| CC(C)Cc1cc(CNS(=O)(=O)c2cccc(I)c2)nn1-c1ccccc1 | 46.4 | 44.9 |  |
| CC(C)Cc1cc(CNS(=O)(=O)c2ccc(C(C)(C)C)cc2)nn1-c1ccccc1 | 46.9 | 33.4 |  |
| CC(C)(C)n1nc(CNS(=O)(=O)c2ccccc2)cc1-c1ccccc1 | 55.5 | 10.4 |  |
| CC(C)Cc1cc(CNS(=O)(=O)Cc2cccc3ccccc23)nn1-c1ccccc1 | 7.09 | 6.66 |  |
| CC(C)Cc1cc(CNS(=O)(=O)c2ccc3ccccc3c2)nn1-c1ccccc1 | 19.8 | 24.9 |  |
| Cc1ccc(S(=O)(=O)NCc2cc(CC(C)C)n(-c3ccccc3)n2)cc1 | 57.3 | 62.2 |  |

Reference: ChEMBL document CHEMBL3872218, “Synthesis and T-type calcium channel-blocking effects of aryl(1,5-disubstituted-pyrazol-3-yl)methyl sulfonamides for neuropathic pain treatment” (Eur J Med Chem, 2016)
